Experimental data: article PMC7928716 (Science Signaling, 2021)
Square brackets hold non-standard residues; d marks the D form. Peptide text beside a SMILES is read from it. * marks the point of attachment. FITC = O=C1OC2(c3ccc(O)cc3Oc3cc(O)ccc32)c2ccc(NC(=S)*)cc21; pY = N[C@@H](Cc1ccc(OP(=O)(O)O)cc1)C(=O)O; pT = C[C@@H](OP(=O)(O)O)[C@H](N)C(=O)O; pS = N[C@@H](COP(=O)(O)O)C(=O)O

What was measured:
[1] = target: T1, AP2 μ2 (Homo sapiens, UniProt Q96CW1); experiment: FP saturation; type: binding
T1 sequence (Q96CW1 160-435): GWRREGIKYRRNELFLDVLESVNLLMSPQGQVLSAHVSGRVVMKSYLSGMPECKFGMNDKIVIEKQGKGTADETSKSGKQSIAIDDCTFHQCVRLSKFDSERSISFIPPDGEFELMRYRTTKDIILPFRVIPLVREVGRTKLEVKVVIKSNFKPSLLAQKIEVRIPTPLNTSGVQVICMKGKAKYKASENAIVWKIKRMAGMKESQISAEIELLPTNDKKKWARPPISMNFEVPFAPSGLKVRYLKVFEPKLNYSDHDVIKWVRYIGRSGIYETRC
Summary of the method: (§1)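 GST-tagged domains were expressed in E. coli BL21-Gold (DE3) (IPTG induction, 16 h at 18°C) and purified on glutathione beads. The tag was removed with thrombin, and domains were dialysed into 50 mM sodium phosphate pH 7.4 with 1 mM DTT. Probes were FITC-ATG9A4–14 (AP2 μ2) and FITC-SQSTM1335–344 (ATG8 domains). 5 nM labelled peptide was mixed with an equal volume of a protein dilution series at room temperature and read without preincubation. KD came from a quadratic fit, in technical triplicates.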

[2] = target: FYN SH2 (Homo sapiens, UniProt P06241); experiment: FP saturation; type: binding
Chain of FYN SH2 (P06241 142-251): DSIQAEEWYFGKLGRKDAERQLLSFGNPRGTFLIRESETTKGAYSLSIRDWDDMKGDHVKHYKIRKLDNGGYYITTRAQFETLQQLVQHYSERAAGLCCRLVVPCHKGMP
Summary of the method: (§2)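 The SH2 domain was expressed GST-tagged in E. coli. The tag was cleaved with HRV 3C and the protein dialysed into 50 mM sodium phosphate pH 7.4 with 1 mM DTT. KD came from a quadratic fit, in technical triplicates.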

[3] = target: NCK1 SH2 (Homo sapiens, UniProt P16333); experiment: FP saturation; type: binding
[4] = target: LYN SH2 (Homo sapiens, UniProt P07948); experiment: FP saturation; type: binding
Chain of LYN SH2 (P07948 127-234): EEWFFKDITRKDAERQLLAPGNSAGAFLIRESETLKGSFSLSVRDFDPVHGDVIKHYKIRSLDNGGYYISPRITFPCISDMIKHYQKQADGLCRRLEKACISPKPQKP
Summary of the method: as §2

[5] = target: T2, MAP1LC3A ATG8 (Homo sapiens, UniProt Q9H492); experiment: FP saturation; type: binding
[6] = target: T3, MAP1LC3B ATG8 (Homo sapiens, UniProt Q9GZQ8); experiment: FP saturation; type: binding
Summary of the method: as §1

[7] = target: T4, GABARAP ATG8 (Homo sapiens, UniProt O95166); experiment: FP saturation; type: binding
T4 sequence (O95166 2-115): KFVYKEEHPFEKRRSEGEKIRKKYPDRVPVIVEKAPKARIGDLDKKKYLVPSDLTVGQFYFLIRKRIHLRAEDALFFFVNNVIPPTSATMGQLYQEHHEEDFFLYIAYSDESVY

[8] = target: T5, GABARAPL2 ATG8 (Homo sapiens, UniProt P60520); experiment: FP saturation; type: binding
T5 sequence (P60520 2-115): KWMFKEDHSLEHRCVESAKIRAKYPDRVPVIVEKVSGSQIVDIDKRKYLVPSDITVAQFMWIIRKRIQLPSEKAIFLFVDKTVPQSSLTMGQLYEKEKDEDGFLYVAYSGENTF
Summary of the method: as §1

[9] = target: T6, DOK1 PTB (Homo sapiens, UniProt Q99704); experiment: FP saturation; type: binding
T6 sequence (Q99704 151-256): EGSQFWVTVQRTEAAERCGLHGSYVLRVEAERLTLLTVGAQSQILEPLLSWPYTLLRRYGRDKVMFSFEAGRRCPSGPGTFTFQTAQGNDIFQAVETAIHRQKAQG
Summary of the method: (§3)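 Direct FP saturation used GST-tagged PTB domains (the talin entry is the PTB-like FERM lobe), expressed in E. coli at 18°C for 16 h. GST was removed with thrombin and the protein dialysed into 50 mM sodium phosphate pH 7.4 with 1 mM DTT. KD came from a quadratic fit, in technical triplicates.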

[10] = target: T7, FRS2 PTB (Homo sapiens, UniProt Q8WU20); experiment: FP saturation; type: binding
T7 sequence (Q8WU20 8-136): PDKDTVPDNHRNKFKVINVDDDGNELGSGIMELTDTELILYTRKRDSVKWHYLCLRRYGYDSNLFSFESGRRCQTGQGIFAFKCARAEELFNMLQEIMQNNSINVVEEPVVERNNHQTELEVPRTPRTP
Summary of the method: as §3

[11] = target: T8, IRS1 PTB (Homo sapiens, UniProt P35568); experiment: FP saturation; type: binding
T8 sequence (P35568 157-267): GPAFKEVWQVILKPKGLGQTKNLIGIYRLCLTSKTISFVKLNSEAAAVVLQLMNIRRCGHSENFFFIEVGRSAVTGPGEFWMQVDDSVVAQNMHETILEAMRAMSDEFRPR
Summary of the method: as §3

[12] = target: TLN2 PTB (Homo sapiens, UniProt Q9Y4G6); experiment: FP saturation; type: binding
Chain of TLN2 PTB (Q9Y4G6 309-401): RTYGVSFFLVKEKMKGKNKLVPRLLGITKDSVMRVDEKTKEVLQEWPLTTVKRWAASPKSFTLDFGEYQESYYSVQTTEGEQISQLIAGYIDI
Summary of the method: as §3

[13] = target: T9, SNX17 FERM (Mus musculus, UniProt Q8BVL3); experiment: FP saturation; type: binding
T9 sequence (Q8BVL3 109-388): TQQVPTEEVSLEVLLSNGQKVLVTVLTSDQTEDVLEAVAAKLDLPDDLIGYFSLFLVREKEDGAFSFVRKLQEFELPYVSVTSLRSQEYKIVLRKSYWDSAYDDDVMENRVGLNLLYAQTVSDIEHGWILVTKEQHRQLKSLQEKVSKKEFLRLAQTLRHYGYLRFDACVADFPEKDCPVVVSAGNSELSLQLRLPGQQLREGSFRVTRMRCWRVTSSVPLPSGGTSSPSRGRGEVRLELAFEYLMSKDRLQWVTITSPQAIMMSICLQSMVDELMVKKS
Summary of the method: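 The FERM domain was expressed GST-tagged in E. coli BL21-Gold (DE3) at 18°C. The tag was removed with TEV protease and the protein dialysed into 50 mM sodium phosphate pH 7.4 with 1 mM DTT. Direct FP used 5 nM FITC-labeled peptide with a protein dilution series at room temperature and no preincubation. KD came from a quadratic fit, in technical triplicates.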

[14] = tested on: SARS-CoV-2; conditions: study repurposing approved compounds; cited from earlier work
[15] = target: T2, MAP1LC3A ATG8; experiment: FP displacement of FITC-SQSTM1_335–344 from MAP1LC3A ATG8; type: binding
Summary of the method: (§4)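 GST-tagged ATG8 domains were expressed in E. coli BL21-Gold (DE3) with 1 mM IPTG at OD600 0.7 for 16 h at 18°C. They were glutathione-bead purified, thrombin-cleaved overnight at 4°C, and dialysed into 50 mM sodium phosphate pH 7.4 with 1 mM DTT. Domain level for displacement was set from FITC-SQSTM1 saturation curves. Unlabeled peptides were in phosphate buffer. FP was read at room temperature and KI calculated.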

[16] = target: T3, MAP1LC3B ATG8; experiment: FP displacement of FITC-SQSTM1_335–344 from MAP1LC3B ATG8; type: binding
Summary of the method: as §4

[17] = target: MAP1LC3C ATG8 (Homo sapiens, UniProt Q9BXW4); experiment: FP displacement of FITC-SQSTM1_335–344 from MAP1LC3C ATG8; type: binding
Chain of MAP1LC3C ATG8 (Q9BXW4 2-125): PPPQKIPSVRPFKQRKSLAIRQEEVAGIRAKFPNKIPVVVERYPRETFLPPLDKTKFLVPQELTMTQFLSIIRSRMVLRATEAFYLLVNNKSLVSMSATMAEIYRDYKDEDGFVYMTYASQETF
Summary of the method: as §4

[18] = target: T5, GABARAPL2 ATG8; experiment: FP displacement of FITC-SQSTM1_335–344 from GABARAPL2 ATG8; type: binding
Summary of the method: as §4

[19] = target: T4, GABARAP ATG8; experiment: FP displacement of FITC-SQSTM1_335–344 from GABARAP ATG8; type: binding
Summary of the method: as §4

Compound	Ki [15] [µM]	Ki [16] [µM]	Ki [17] [µM]	Ki [18] [µM]	other results
CC[C@H](C)[C@H](NC(=O)[C@H](CC(=O)O)NC(=O)[C@@H](NC(=O)[C@H](CO)NC(=O)[C@H](C)NC(=O)[C@H](Cc1ccc(O)cc1)NC(=O)[C@@H]1CCCN1C(=O)[C@H](CC(N)=O)NC(=O)[C@H](CCC(=O)O)NC(=O)CNC(=O)[C@H](CO)NC(=O)[C@H](CCCNC(=N)N)NC(=S)Nc1ccc2c(c1)C(=O)OC21c2ccc(O)cc2Oc2cc(O)ccc21)[C@@H](C)CC)C(=O)N[C@@H](CO)C(=O)N[C@@H](CCCCN)C(=O)NCC(=O)N[C@@H](CCC(=O)O)C(N)=O [ACE2_775–790 Unphos.] ({FITC}-RSGENPYASIDISKGE-NH2)	–	–	–	–	Kd [1]: ~60 µM; Kd [2]: > 100 µM; Kd [3]: > 100 µM; Kd [4]: > 100 µM; Kd [5]: > 100 µM; Kd [6]: > 100 µM; Kd [7]: > 100 µM; Kd [8]: > 100 µM
C[C@@H](O)[C@H](NC(=O)[C@H](CC(N)=O)NC(=O)[C@H](CCC(N)=O)NC(=O)[C@H](Cc1ccccc1)NC(=O)CNC(=O)[C@@H]1CCCN1C(=O)[C@H](CC(N)=O)NC(=O)[C@H](CC(N)=O)NC(=O)[C@H](CCC(=O)O)NC(=O)CNC(=O)[C@H](CCCCN)NC(=O)[C@H](CO)NC(=S)Nc1ccc2c(c1)C(=O)OC21c2ccc(O)cc2Oc2cc(O)ccc21)C(N)=O [ACE2_787–798] ({FITC}-SKGENNPGFQNT-NH2)	–	–	–	–	Kd [9]: > 100 µM; Kd [10]: > 100 µM; Kd [11]: > 100 µM; Kd [12]: > 100 µM; Kd [13]: ~100 µM
Cc1cccc(/C=N/Nc2cc(N3CCOCC3)nc(OCCc3ccccn3)n2)c1 [apilimod]	–	–	–	–	inhibition of viral replication [14]: potent inhibitor of viral replication
CC[C@H](C)[C@H](NC(=O)[C@H](CC(N)=O)NC(=O)[C@@H](NC(=O)[C@H](Cc1ccccc1)NC(=O)[C@@H](NC(=O)[C@H](COP(=O)(O)O)NC(=O)[C@@H](NC(=O)[C@H](C)NC(=O)[C@H](CCC(=O)O)NC(=O)[C@H](CCCCN)NC(C)=O)[C@@H](C)O)[C@@H](C)O)[C@@H](C)O)C(=O)N[C@H](C(=O)N[C@@H](Cc1ccc(O)cc1)C(=O)N[C@@H](CCCNC(=N)N)C(=O)NCC(N)=O)[C@@H](C)O [pSer^778] (Ac-KEAT[pS]TFTNITYRG-NH2)	29.4 ± 0.5	> 100	16.1 ± 0.5	80 ± 5	–
CC[C@H](C)[C@H](NC(=O)[C@H](CC(N)=O)NC(=O)[C@@H](NC(=O)[C@H](Cc1ccccc1)NC(=O)[C@@H](NC(=O)[C@H](CO)NC(=O)[C@@H](NC(=O)[C@H](C)NC(=O)[C@H](CCC(=O)O)NC(=O)[C@H](CCCCN)NC(C)=O)[C@@H](C)OP(=O)(O)O)[C@@H](C)O)[C@@H](C)O)C(=O)N[C@H](C(=O)N[C@@H](Cc1ccc(O)cc1)C(=O)N[C@@H](CCCNC(=N)N)C(=O)NCC(N)=O)[C@@H](C)O [pThr^777] (Ac-KEA[pT]STFTNITYRG-NH2)	> 100	> 100	73 ± 4	–	Ki [19]: 47 ± 3 µM
CC[C@H](C)[C@H](NC(=O)[C@H](CC(N)=O)NC(=O)[C@@H](NC(=O)[C@H](Cc1ccccc1)NC(=O)[C@@H](NC(=O)[C@H](CO)NC(=O)[C@@H](NC(=O)[C@H](C)NC(=O)[C@H](CCC(=O)O)NC(=O)[C@H](CCCCN)NC(C)=O)[C@@H](C)O)[C@@H](C)OP(=O)(O)O)[C@@H](C)O)C(=O)N[C@H](C(=O)N[C@@H](Cc1ccc(OP(=O)(O)O)cc1)C(=O)N[C@@H](CCCNC(=N)N)C(=O)NCC(N)=O)[C@@H](C)O [pThr^779/pTyr^785] (Ac-KEATS[pT]FTNIT[pY]RG-NH2)	8.5 ± 0.5	15 ± 1	8 ± 2	–	Ki [19]: 17.8 ± 0.8 µM
CC[C@H](C)[C@H](NC(=O)[C@H](CC(N)=O)NC(=O)[C@@H](NC(=O)[C@H](Cc1ccccc1)NC(=O)[C@@H](NC(=O)[C@H](CO)NC(=O)[C@@H](NC(=O)[C@H](C)NC(=O)[C@H](CCC(=O)O)NC(=O)[C@H](CCCCN)NC(C)=O)[C@@H](C)O)[C@@H](C)OP(=O)(O)O)[C@@H](C)O)C(=O)N[C@H](C(=O)N[C@@H](Cc1ccc(O)cc1)C(=O)N[C@@H](CCCNC(=N)N)C(=O)NCC(N)=O)[C@@H](C)O [pThr^779] (Ac-KEATS[pT]FTNITYRG-NH2)	> 100	> 100	82 ± 3	> 100	–
CC[C@H](C)[C@H](NC(=O)[C@H](CC(N)=O)NC(=O)[C@@H](NC(=O)[C@H](Cc1ccccc1)NC(=O)[C@@H](NC(=O)[C@H](CO)NC(=O)[C@@H](NC(=O)[C@H](C)NC(=O)[C@H](CCC(=O)O)NC(=O)[C@H](CCCCN)NC(C)=O)[C@@H](C)O)[C@@H](C)O)[C@@H](C)O)C(=O)N[C@H](C(=O)N[C@@H](Cc1ccc(OP(=O)(O)O)cc1)C(=O)N[C@@H](CCCNC(=N)N)C(=O)NCC(N)=O)[C@@H](C)O [pTyr^785] (Ac-KEATSTFTNIT[pY]RG-NH2)	38 ± 2	81 ± 2	83 ± 4	89 ± 12	–
